# Experiments:
# [1] = tested on: Eudrilus; assay: Anthelmintic activity against Eudrilus sp. assessed as mean paralyzing time; assay type: functional
# Procedure, shortened: (§1)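 Earthworms exposed to test suspensions at 2 mg mL^-1 (0.2% w/v), made by triturating compound with Tween 80 (0.5%) and distilled water, then mechanically stirred 30 min. Mebendazole suspension prepared alike as reference. Paralysis and death times recorded; death confirmed by no movement in 50 °C water. Means from triplicate sets.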
# [2] = tested on: Staphylococcus aureus; assay: Antibacterial activity against Staphylococcus aureus NCIM 2079 after 18 hrs by tube dilution method; assay type: functional; conditions: NCIM 2079, 18 h
# Procedure, shortened: (§2)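 Tube dilution MIC. Stock diluted in sterile broth to seven concentrations from 200 to 3.1 […]. Each tube inoculated with one loopful of test bacterium and incubated 18 h at 37 °C. MIC read from presence or absence of growth.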
# [3] = tested on: Pontoscolex corethrurus; assay: Anthelmintic activity against Pontoscolex corethrurus ICARBC 408 assessed as mean death time; assay type: functional
# Procedure, shortened: (§3)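 Earthworms exposed to test suspensions at 2 mg mL−1, prepared by triturating compound with Tween 80 (0.5%) and distilled water, stirring 30 min, then diluting to 0.2% w/v. Mebendazole suspension was made the same way. Death was confirmed by moving worms into 50 °C warm water and looking for movement. Mean death time (min) taken from triplicate sets.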
# [4] = tested on: Microsporum audouinii; assay: Antifungal activity against Microsporum audouinii MUCC 545 after 48 hrs by tube dilution method; assay type: functional
# Procedure, shortened: (§4)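 Tube dilution MIC as for bacteria (seven concentrations, 200–3.1 […]), with DMSO in place of DMF. Tubes inoculated with fungal culture and incubated 48 h at 37 °C. MIC read from presence or absence of growth.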
# [5] = tested on: Microsporum audouinii; assay: Antifungal activity against Microsporum audouinii MUCC 545 after 48 hrs by disc diffusion method; assay type: functional
# Procedure, shortened: (§5)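 Agar well diffusion on plates inoculated with spore suspension in normal saline from cultures on Sabouraud's broth. Wells punched and loaded with test samples or griseofulvin at 10 mg mL^-1, with DMSO as negative control. Incubated 48 h at 37 °C.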
# [6] = tested on: Escherichia coli; assay: Antibacterial activity against Escherichia coli NCIM 2065 after 18 hrs by disc diffusion method; assay type: functional
# Procedure, shortened: (§6)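 Modified Kirby-Bauer disc diffusion. Plates inoculated with spore suspension (about 6 × 10⁴ spores mL^-1). Sterile 6 mm paper discs carried test samples at 10 mg mL^-1; ciprofloxacin disc as reference, DMF disc as negative control. Plates held 18 h at 37 °C. Inhibition zone diameters (mm) averaged over triplicate sets.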
# [7] = tested on: Pontoscolex corethrurus; assay: Anthelmintic activity against Pontoscolex corethrurus ICARBC 408 assessed as mean paralyzing time; assay type: functional; procedure, shortened: as §1
# [8] = tested on: Bacillus subtilis; assay: Antibacterial activity against Bacillus subtilis NCIM 2063 after 18 hrs by tube dilution method; assay type: functional; conditions: NCIM 2063, 18 h; procedure, shortened: as §2
# [9] = tested on: Staphylococcus aureus; assay: Antibacterial activity against Staphylococcus aureus NCIM 2079 after 18 hrs by disc diffusion method; assay type: functional; procedure, shortened: as §6
# [10] = tested on: Eudrilus; assay: Anthelmintic activity against Eudrilus sp. assessed as mean death time; assay type: functional; procedure, shortened: as §3
# [11] = tested on: Candida albicans; assay: Antifungal activity against Candida albicans MUCC 29 after 48 hrs by disc diffusion method; assay type: functional; procedure, shortened: as §5
# [12] = tested on: Candida albicans; assay: Antifungal activity against Candida albicans MUCC 29 after 48 hrs by tube dilution method; assay type: functional; procedure, shortened: as §4
# [13] = tested on: Aspergillus niger; assay: Antifungal activity against Aspergillus niger MUCC 177 after 48 hrs by disc diffusion method; assay type: functional; procedure, shortened: as §5
# [14] = tested on: Pseudomonas aeruginosa; assay: Antibacterial activity against Pseudomonas aeruginosa NCIM 2034 after 18 hrs by disc diffusion method; assay type: functional; procedure, shortened: as §6
# [15] = tested on: Bacillus subtilis; assay: Antibacterial activity against Bacillus subtilis NCIM 2063 after 18 hrs by disc diffusion method; assay type: functional; procedure, shortened: as §6
# [16] = Anthelmintic activity against Megascoplex konkanensis ICARBC 211 assessed as mean paralyzing time; assay type: functional; procedure, shortened: as §1
# [17] = tested on: Trichophyton benhamiae; assay: Antifungal activity against Trichophyton mentagrophytes MUCC 665 after 48 hrs by disc diffusion method; assay type: functional, Arthroderma benhamiae; procedure, shortened: as §5
# [18] = Anthelmintic activity against Megascoplex konkanensis ICARBC 211 assessed as mean death time; assay type: functional; procedure, shortened: as §1
# [19] = tested on: Escherichia coli; assay: Antibacterial activity against Escherichia coli NCIM 2065 after 18 hrs by tube dilution method; assay type: functional; conditions: NCIM 2065, 18 h
# [20] = tested on: Pseudomonas aeruginosa; assay: Antibacterial activity against Pseudomonas aeruginosa NCIM 2034 after 18 hrs by tube dilution method; assay type: functional; conditions: NCIM 2034, 18 h; procedure, shortened: as §2
# [21] = tested on: Trichophyton benhamiae; assay: Antifungal activity against Trichophyton mentagrophytes MUCC 665 after 48 hrs by tube dilution method; assay type: functional, Arthroderma benhamiae; procedure, shortened: as §4
SMILES,Time [1] [min],MIC [2] [µg/mL],Time [3] [min],MIC [4] [µg/mL],inhibition zone (IZ) [5] [mm],inhibition zone (IZ) [6] [mm],Time [7] [min],MIC [8] [µg/mL],inhibition zone (IZ) [9] [mm],Time [10] [min],inhibition zone (IZ) [11] [mm],MIC [12] [µg/mL],inhibition zone (IZ) [13] [mm],inhibition zone (IZ) [14] [mm],inhibition zone (IZ) [15] [mm],TIME [16] [h],inhibition zone (IZ) [17] [mm],TIME [18] [h],MIC [19] [µg/mL],MIC [20] [µg/mL],also measured
COC(=O)[C@@H]1CCCN1C(=O)[C@@H]1CCCN1C(=O)[C@@H]1CCCN1C(=O)c1cc(-c2nc3ccc([N+](=O)[O-])cc3[nH]2)ccc1O,26.67,12.5,40.38,6,13,17,30.59,6,11,37.44,24,6,17,27,14,0.425,17,0.569,25,6,MIC [21]: 12.5 µg/mL
COC(=O)[C@H](C)NC(=O)[C@H](CCCNC(=N)N[N+](=O)[O-])NC(=O)c1cc(-c2nc3cc(C)c(C)cc3[nH]2)ccc1O,17.35,12.5,32.65,6,11,17,20.38,6,11,28.54,19,12.5,18,22,15,0.279,10,0.423,12.5,6,MIC [21]: 6 µg/mL
Cc1cc2nc(-c3ccc(O)c(C(=O)N[C@@H](C)C(=O)N[C@H](C(=O)N[C@@H](C)C(=O)O)C(C)C)c3)[nH]c2cc1C,25.18,25,41.6,6,11,17,29.65,6,11,36.14,19,6,17,21,14,0.42,15,0.57,25,6,MIC [21]: 6 µg/mL
O=C(O)CNC(=O)CNC(=O)c1cc(-c2nc3ccc([N+](=O)[O-])cc3[nH]2)ccc1O,25.5,12.5,42.26,6,13,16,31.18,25,9,36.7,18,6,17,22,9,0.451,16,0.601,12.5,6,MIC [21]: 6 µg/mL
O=C(O)c1cn(C2CC2)c2cc(N3CCNCC3)c(F)cc2c1=O [CIPROFLOXACIN],–,12.5,–,–,–,–,–,6,20,–,–,–,–,25,20,–,–,–,12.5,6,–
COC(=O)Nc1nc2cc(C(=O)c3ccccc3)ccc2[nH]1 [MEBENDAZOLE],13.54,–,29.64,–,–,–,17.85,–,–,24.05,–,–,–,–,–,0.231,–,0.382,–,–,–
